Measurements published in ChEMBL document CHEMBL1153900, “Structure-activity studies of echinomycin antibiotics against drug-resistant and biofilm-forming Staphylococcus aureus and Enterococcus faecalis” (Bioorg Med Chem Lett, 2009).
In brackets after ≈: the same amount, converted by molar mass. Activity calls are given as the source filed them. The calls are words filed in the database; no cut-off is given here.

What was measured:
[1] = system: Staphylococcus aureus; assay: Antimicrobial activity against methicillin-resistant Staphylococcus aureus L44 clinical isolate assessed as reduction in bacterial load at 4 fold MIC over 24 hrs by time-kill assay; type: functional
In short: (§1)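 Time-kill assay at 2× and 4× MIC over 24 h. Starting inoculum 5 × 10⁵ CFU/mL. Read-out is the mean change in bacterial density (log₁₀ CFU/mL) from the starting inoculum at 24 h, compared with a growth control.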

[2] = system: Staphylococcus aureus; assay: Antimicrobial activity against methicillin-resistant Staphylococcus aureus L44 clinical isolate by CLIS method; type: functional
In short: (§2)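 MIC and MBC determined against biofilm-forming strains: MSSA ATCC 35556, E. faecalis ATCC 29212, and two clinical biofilm-forming MRSA isolates (L32, L44) obtained from patient blood samples.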

[3] = system: Staphylococcus aureus; assay: Antimicrobial activity against methicillin-resistant Staphylococcus aureus L32 clinical isolate assessed as reduction in bacterial load at 4 fold MIC over 24 hrs by time-kill assay; type: functional; in short: as §1
[4] = system: Enterococcus faecalis; assay: Inhibition of Enterococcus faecalis ATCC 29212 biofilm formation at MIC
[5] = system: Staphylococcus aureus; assay: Inhibition of methicillin-susceptible Staphylococcus aureus ATCC […] biofilm formation assessed as concentration required to eradicate growth after 24 hrs; type: functional
In short: (§3)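 Modified Calgary pin-lid biofilm device, testing sessile bacteria seeded from an established biofilm. MBIC is the concentration giving no visible growth after 24 h incubation of preformed biofilm with antibiotic. MBEC is the minimal concentration that eradicates CFU/mL growth from the biofilm.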

[6] = system: Enterococcus faecalis; assay: Antimicrobial activity against Enterococcus faecalis ATCC 29212 assessed as reduction in bacterial load at 4 fold MIC over 24 hrs by time-kill assay
[7] = system: Staphylococcus aureus; assay: Antimicrobial activity against methicillin-resistant Staphylococcus aureus L32 clinical isolate assessed as reduction in bacterial load at 2 X MIC over 24 hrs by time-kill assay; type: functional; in short: as §1
[8] = system: Enterococcus faecalis; assay: Inhibition of Enterococcus faecalis ATCC 29212 biofilm formation assessed as concentration required to eradicate growth after 24 hrs
[9] = system: Staphylococcus aureus; assay: Antimicrobial activity against methicillin-resistant Staphylococcus aureus L44 clinical isolate assessed as reduction in bacterial load at 2 X MIC over 24 hrs by time-kill assay; type: functional; in short: as §1
[10] = system: Staphylococcus aureus; assay: Antimicrobial activity against methicillin-susceptible Staphylococcus aureus ATCC 35556 assessed as reduction in bacterial load at 4 fold MIC over 24 hrs by time-kill assay
[11] = system: Enterococcus faecalis; assay: Inhibition of Enterococcus faecalis ATCC 29212 biofilm formation assessed as visible growth after 24 hrs
[12] = system: Enterococcus faecalis; assay: Antimicrobial activity against Enterococcus faecalis ATCC 29212 by CLIS method
[13] = system: Staphylococcus aureus; assay: Inhibition of methicillin-susceptible Staphylococcus aureus ATCC 35556 biofilm formation assessed as visible growth after 24 hrs
[14] = system: Enterococcus faecalis; assay: Antimicrobial activity against Enterococcus faecalis ATCC 29212 assessed as reduction in bacterial load at 2 X MIC over 24 hrs by time-kill assay
[15] = system: Staphylococcus aureus; assay: Antimicrobial activity against methicillin-susceptible Staphylococcus aureus ATCC 35556 by CLIS method
[16] = system: Staphylococcus aureus; assay: Antimicrobial activity against methicillin-resistant Staphylococcus aureus L32 clinical isolate by CLIS method; type: functional; in short: as §2
[17] = system: Staphylococcus aureus; assay: Inhibition of Staphylococcus aureus ATCC 35556 biofilm formation at MIC
[18] = system: HCT-116; assay: Cytotoxicity against human HCT116 cells; type: functional, cell-based
[19] = system: Staphylococcus aureus; assay: Antimicrobial activity against methicillin-susceptible Staphylococcus aureus ATCC 35556 assessed as reduction in bacterial load at 2 X MIC over 24 hrs by time-kill assay
[20] = system: Staphylococcus aureus; assay: Inhibition of methicillin-resistant Staphylococcus aureus L32 clinical isolate biofilm formation assessed as concentration required to eradicate growth after 24 hrs; type: functional, isolateL32; in short: as §3
[21] = system: Staphylococcus aureus; assay: Inhibition of methicillin-susceptible Staphylococcus aureus ATCC 35556 biofilm formation assessed as concentration required to eradicate growth after 24 hrs
[22] = system: Staphylococcus aureus; assay: Inhibition of methicillin-resistant Staphylococcus aureus L32 clinical isolate biofilm formation assessed as visible growth after 24 hrs; type: functional; in short: as §3
[23] = system: Staphylococcus aureus; assay: Inhibition of methicillin-resistant Staphylococcus aureus L44 clinical isolate biofilm formation assessed as visible growth after 24 hrs; type: functional; in short: as §3
[24] = system: Staphylococcus aureus; assay: Inhibition of methicillin-resistant Staphylococcus aureus L44 clinical isolate biofilm formation assessed as concentration required to eradicate growth after 24 hrs; type: functional; in short: as §3

Row | SMILES | log10CFU/ml [1] | MBC [2] [µM] | MIC [2] [µM] | log10CFU/ml [3] | Activity [4] | log10CFU/ml [6] | log10CFU/ml [7] | log10CFU/ml [9] | log10CFU/ml [10] | MBC [12] [µM] | MIC [12] [µM] | MBIC [13] [µM] | log10CFU/ml [14] | MBC [15] [µM] | MIC [15] [µM] | MBC [16] [µM] | MIC [16] [µM] | Activity [17] | IC50 [18] [µM] | log10CFU/ml [19] | further results
1 | CS[C@@H]1[C@H]2C(=O)N(C)[C@@H](C(C)C)C(=O)OC[C@@H](NC(=O)c3cnc4ccccc4n3)C(=O)N[C@@H](C)C(=O)N(C)[C@@H](C[S+]1[O-])C(=O)N(C)[C@@H](C(C)C)C(=O)OC[C@@H](NC(=O)c1cnc3ccccc3n1)C(=O)N[C@@H](C)C(=O)N2C (stereo partly drawn) | -2.24 | 7.17 (≈ 8.01 µg/mL) | 1.79 (≈ 2 µg/mL) | -2.15 | Active | -1.04 | -1.35 | -1.09 | -3.24 | > 14 | 0.22 (≈ 0.246 µg/mL) | 3.6 | 0.69 | 3.58 (≈ 4 µg/mL) | 0.9 (≈ 1.01 µg/mL) | 7.17 (≈ 8.01 µg/mL) | 1.79 (≈ 2 µg/mL) | Active | 0.4 | -3.39 | MBEC [5]: >4 µM; MBEC [8]: >4 µM; MBEC [11]: >4 µM
2 | CS[C@H]1SC[C@H](N(C)C(=O)[C@H](C)NC(=O)[C@@H](CO)NC(=O)c2cnc3ccccc3n2)C(=O)N(C)[C@@H](C(C)C)C(=O)OC[C@@H](NC(=O)c2cnc3ccccc3n2)C(=O)N[C@@H](C)C(=O)N(C)[C@@H]1C(=O)N(C)[C@H](C(=O)O)C(C)C [DEPSIECHINOSERINE] |  | > 14 | > 14 |  |  |  |  |  |  | > 14 | 14 (≈ 15.7 µg/mL) |  |  | > 14 | > 14 | > 14 | > 14 |  | 4.6 |  | 
3 | CS[C@H]1SC[C@H]2C(=O)N(C)[C@@H](C(C)C)C(=O)OC[C@@H](NC(=O)c3cnc4ccccc4n3)C(=O)N[C@@H](C)C(=O)N(C)[C@@H]1C(=O)N(C)[C@@H](C(C)C)C(=O)OC[C@@H](NC(=O)c1cnc3ccccc3n1)C(=O)N[C@@H](C)C(=O)N2C [ECHINOMYCIN] | -1.23 | 0.45 (≈ 0.496 µg/mL) | 0.03 (≈ 0.033 µg/mL) | -2.39 | Active | -1.42 | 0.61 | 0.423 | -1.79 | 0.11 (≈ 0.121 µg/mL) | 0.01 (≈ 0.011 µg/mL) | 0.03 | 0.04 | 0.45 (≈ 0.496 µg/mL) | 0.01 (≈ 0.011 µg/mL) | 0.91 (≈ 1 µg/mL) | 0.03 (≈ 0.033 µg/mL) | Active | < 0.003 | -1.54 | MBIC [20]: >4 µM; MBEC [21]: 0.22 µM; MBIC [22]: >4 µM; MBIC [23]: >4 µM; MBIC [8]: 0.22 µM; MBIC [24]: >4 µM; MBIC [11]: 0.22 µM
4 | CS[C@@H](SC[C@@H](C(=O)N(C)[C@H](C(=O)O)C(C)C)N(C)C(=O)[C@H](C)NC(=O)[C@@H](CO)NC(=O)c1cnc2ccccc2n1)[C@@H](C(=O)N(C)[C@H](C(=O)O)C(C)C)N(C)C(=O)[C@H](C)NC(=O)[C@@H](CO)NC(=O)c1cnc2ccccc2n1 [ECHINOSERINE] |  | > 14 | > 14 |  |  |  |  |  |  | > 14 | > 14 |  |  | > 14 | > 14 | > 14 | > 14 |  | 13.4 |  | 
